The source made the active and inactive calls. No cut-off for these calls is given here.
Legend:
Rattus norvegicus [1] = test: Neurotoxicity in pilocarpine-induced status epilepticus Sprague-Dawley albino rat model assessed as minimal motor impairment at 100 mg/kg, ip after 0.25 hr by rotarod test; assay type: toxicity, organism-based; parameters: dose 100 mg/kg, route intraperitoneal; conditions: in vivo
Mus musculus [2] = test: Neurotoxicity in albino CF1 mouse assessed as minimal motor impairment at 100 mg/kg, ip after 4 hrs by rotarod test; assay type: toxicity, organism-based; parameters: dose 100 mg/kg, route intraperitoneal; conditions: in vivo
Summary of the method: (§1)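 Mice dosed ip at 30, 100 or 300 mg/kg, then tested 0.5 h and 4 h after administration in the MES or scMet test. Protection was recorded as animals protected over animals tested. Neurotoxicity was recorded as motor impairment or sedation, as animals affected over animals tested.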

Mus musculus [3] = test: Neurotoxicity in albino CF1 mouse assessed as minimal motor impairment at 100 mg/kg, ip after 0.5 hrs by rotarod test; assay type: toxicity, organism-based; parameters: dose 100 mg/kg, route intraperitoneal; conditions: in vivo; summary of the method: as §1
Mus musculus [4] = test: Neurotoxicity in albino CF1 mouse assessed as minimal motor impairment at 300 mg/kg, ip after 4 hrs by rotarod test; assay type: toxicity, organism-based; parameters: dose 300 mg/kg, route intraperitoneal; conditions: in vivo; summary of the method: as §1
Mus musculus [5] = test: Protective index, ratio of TD50 for ip dosed albino CF1 mouse by rotarod test to ED50 for ip dosed albino CF1 mouse by subcutaneous metrazol seizures test; assay type: functional
Summary of the method: (§2)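 Protective index calculated as TD50/ED50, with TD50 and ED50 taken from the same species and dosing route.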

Rattus norvegicus [6] = test: Neurotoxicity in pilocarpine-induced status epilepticus Sprague-Dawley albino rat model assessed as minimal motor impairment at 30 mg/kg, ip after 0.25 hr by rotarod test; assay type: toxicity, organism-based; parameters: dose 30 mg/kg, route intraperitoneal; conditions: in vivo
Summary of the method: (§3)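 Rat pilocarpine status epilepticus model: test carbamate given at 0 or 30 min after the first observed Racine stage 3 motor seizure, which marks SE onset. Neurotoxicity was scored within the same model.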

Rattus norvegicus [7] = test: Protective index, ratio of TD50 for po dosed Sprague-Dawley albino rat by rotarod test to ED50 for po dosed Sprague-Dawley albino rat by subcutaneous metrazol seizures test; assay type: functional; summary of the method: as §2
Rattus norvegicus [8] = test: Protective index, ratio of TD50 for po dosed Sprague-Dawley albino rat by rotarod test to ED50 for po dosed Sprague-Dawley albino rat by maximal electroshock seizures test; assay type: functional; summary of the method: as §2
Rattus norvegicus [9] = test: Neurotoxicity in pilocarpine-induced status epilepticus Sprague-Dawley albino rat model assessed as minimal motor impairment at 30 mg/kg, ip after 2 hrs by rotarod test; assay type: toxicity, organism-based; parameters: dose 30 mg/kg, route intraperitoneal; conditions: in vivo; summary of the method: as §3
Mus musculus [10] = test: Anticonvulsant activity in ip dosed albino CF-1 mouse assessed as protection against 6 Hz psychomotor seizure; assay type: functional; conditions: albino CF-1, ip
Summary of the method: (§4)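 Quantitative testing: rats dosed orally or ip in MES and scMet tests, and mice dosed ip, including the 6 Hz (32 mA) psychomotor seizure test. ED50 and TD50 were reported in mg/kg with ranges in parentheses. Protective index was calculated as TD50/ED50.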

Mus musculus [11] = test: Neurotoxicity in albino CF1 mouse assessed as minimal motor impairment at 300 mg/kg, ip after 0.5 hrs by rotarod test; assay type: toxicity, organism-based; parameters: dose 300 mg/kg, route intraperitoneal; conditions: in vivo; summary of the method: as §1
Rattus norvegicus [12] = test: Anticonvulsant activity in ip dosed Sprague-Dawley albino rat assessed as protection against subcutaneous metrazol-induced seizures; assay type: functional; summary of the method: as §4
Rattus norvegicus [13] = test: Neurotoxicity in Sprague-Dawley albino rat assessed as minimal motor impairment at 30 mg/kg, po by rotarod test; assay type: toxicity, organism-based; parameters: dose 30 mg/kg, route oral; conditions: in vivo
Summary of the method: (§5)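 Rats dosed orally. Anti-MES protection was scored as animals protected over animals tested at each time after dosing. Neurotoxicity was scored as motor impairment or sedation, as animals affected over animals tested.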

Mus musculus [14] = test: Anticonvulsant activity in albino CF1 mouse assessed as protection against subcutaneous metrazol-induced seizures at 30 mg/kg, ip after 0.5 hrs; assay type: functional, organism-based; parameters: dose 30 mg/kg; summary of the method: as §1
Rattus norvegicus [15] = test: Neurotoxicity in pilocarpine-induced status epilepticus Sprague-Dawley albino rat model assessed as minimal motor impairment at 100 mg/kg, ip after 1 hr by rotarod test; assay type: toxicity, organism-based; parameters: dose 100 mg/kg, route intraperitoneal; conditions: in vivo
Mus musculus [16] = test: Anticonvulsant activity in albino CF1 mouse assessed as protection against subcutaneous metrazol-induced seizures at 300 mg/kg, ip after 4 hrs; assay type: functional, organism-based; parameters: dose 300 mg/kg; summary of the method: as §1
Rattus norvegicus [17] = test: Protective index, ratio of TD50 for ip dosed Sprague-Dawley albino rat by rotarod test to ED50 for ip dosed Sprague-Dawley albino rat by subcutaneous metrazol seizures test; assay type: functional; summary of the method: as §2
Mus musculus [18] = test: Anticonvulsant activity in albino CF1 mouse assessed as protection against maximal electroshock-induced seizures at 300 mg/kg, ip after 0.5 hrs; assay type: functional, organism-based; parameters: dose 300 mg/kg; summary of the method: as §1
Mus musculus [19] = test: Anticonvulsant activity in albino CF1 mouse assessed as protection against subcutaneous metrazol-induced seizures at 30 mg/kg, ip after 4 hrs; assay type: functional, organism-based; parameters: dose 30 mg/kg; summary of the method: as §1
Rattus norvegicus [20] = test: Neurotoxicity in pilocarpine-induced status epilepticus Sprague-Dawley albino rat model assessed as minimal motor impairment at 100 mg/kg, ip after 2 hrs by rotarod test; assay type: toxicity, organism-based; parameters: dose 100 mg/kg, route intraperitoneal; conditions: in vivo
Rattus norvegicus [21] = test: Protective index, ratio of TD50 for ip dosed Sprague-Dawley albino rat by rotarod test to ED50 for ip dosed Sprague-Dawley albino rat by maximal electroshock seizures test; assay type: functional; summary of the method: as §2
Rattus norvegicus [22] = test: Neurotoxicity in pilocarpine-induced status epilepticus Sprague-Dawley albino rat model assessed as minimal motor impairment at 100 mg/kg, ip after 0.5 hrs by rotarod test; assay type: toxicity, organism-based; parameters: dose 100 mg/kg, route intraperitoneal; conditions: in vivo
Rattus norvegicus [23] = test: Anticonvulsant activity in Sprague-Dawley albino rat assessed as protection against maximal electroshock-induced seizures at 30 mg/kg, po after 30 mins; assay type: functional, organism-based; parameters: dose 30 mg/kg; summary of the method: as §5
Rattus norvegicus [24] = test: Ratio of ED50 for po dosed Sprague-Dawley albino rat to ED50 for ip dosed Sprague-Dawley albino rat by maximal electroshock-induced seizure test; assay type: functional
Rattus norvegicus [25] = test: Neurotoxicity in pilocarpine-induced status epilepticus Sprague-Dawley albino rat model assessed as minimal motor impairment at 300 mg/kg, ip after 0.25 hr by rotarod test; assay type: toxicity, organism-based; parameters: dose 300 mg/kg, route intraperitoneal; conditions: in vivo; summary of the method: as §3
Rattus norvegicus [26] = test: Anticonvulsant activity in Sprague-Dawley albino rat assessed as protection against maximal electroshock-induced seizures at 30 mg/kg, po after 1 hr; assay type: functional, organism-based; parameters: dose 30 mg/kg; summary of the method: as §5
[27] = Neurotoxicity in ip dosed albino CF1 mouse assessed as minimal motor impairment by rotarod test; assay type: toxicity, organism-based; conditions: in vivo; summary of the method: as §4
Rattus norvegicus [28] = test: Anticonvulsant activity in po dosed Sprague-Dawley albino rat assessed as protection against maximal electroshock-induced seizures; assay type: functional; summary of the method: as §4
Rattus norvegicus [29] = test: Neurotoxicity in pilocarpine-induced status epilepticus Sprague-Dawley albino rat model assessed as minimal motor impairment at 30 mg/kg, ip after 4 hrs by rotarod test; assay type: toxicity, organism-based; parameters: dose 30 mg/kg, route intraperitoneal; conditions: in vivo; summary of the method: as §3
Mus musculus [30] = test: Neurotoxicity in albino CF1 mouse assessed as minimal motor impairment at 30 mg/kg, ip after 0.5 hrs by rotarod test; assay type: toxicity, organism-based; parameters: dose 30 mg/kg, route intraperitoneal; conditions: in vivo; summary of the method: as §1
Rattus norvegicus [31] = test: Anticonvulsant activity in Sprague-Dawley albino rat assessed as protection against pilocarpine-induced status epilepticus at 65 mg/kg, ip; assay type: functional, organism-based; parameters: dose 65 mg/kg
Summary of the method: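 Pilocarpine status epilepticus model in rats. Number and severity of convulsive seizures were observed behaviourally.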

Mus musculus [32] = test: Anticonvulsant activity in albino CF1 mouse assessed as protection against maximal electroshock-induced seizures at 30 mg/kg, ip after 4 hrs; assay type: functional, organism-based; parameters: dose 30 mg/kg; summary of the method: as §1
Rattus norvegicus [33] = test: Anticonvulsant activity in ip dosed Sprague-Dawley albino rat assessed as protection against maximal electroshock-induced seizures; assay type: functional; summary of the method: as §4
Mus musculus [34] = test: Anticonvulsant activity in albino CF1 mouse assessed as protection against maximal electroshock-induced seizures at 100 mg/kg, ip after 0.5 hrs; assay type: functional, organism-based; parameters: dose 100 mg/kg; summary of the method: as §1
Mus musculus [35] = test: Anticonvulsant activity in ip dosed albino CF1 mouse assessed as protection against maximal electroshock-induced seizures; assay type: functional; summary of the method: as §4
Mus musculus [36] = test: Anticonvulsant activity in albino CF1 mouse assessed as protection against maximal electroshock-induced seizures at 100 mg/kg, ip after 4 hrs; assay type: functional, organism-based; parameters: dose 100 mg/kg; summary of the method: as §1
Mus musculus [37] = test: Neurotoxicity in albino CF1 mouse assessed as minimal motor impairment at 30 mg/kg, ip after 4 hrs by rotarod test; assay type: toxicity, organism-based; parameters: dose 30 mg/kg, route intraperitoneal; conditions: in vivo; summary of the method: as §1
[38] = Neurotoxicity in ip dosed Sprague-Dawley albino rat assessed as minimal motor impairment by rotarod test; assay type: toxicity, organism-based; conditions: in vivo; summary of the method: as §4

## CCC(COC(N)=O)C(C)C (racemic)
Rattus norvegicus [1]
  Activity: Toxic
Mus musculus [2]
  Activity: Non-toxic
Mus musculus [3]
  Activity: Non-toxic
Mus musculus [4]
  Activity: Non-toxic
Mus musculus [5]
  Ratio TD50/ED50: 2.9
Rattus norvegicus [6]
  Activity: Non-toxic
Rattus norvegicus [7]
  Ratio TD50/ED50: 14
Rattus norvegicus [8]
  Ratio TD50/ED50: 7.8
Rattus norvegicus [9]
  Activity: Non-toxic
Mus musculus [10]
  ED50: 33 mg/kg
Mus musculus [11]
  Activity: Toxic
Rattus norvegicus [12]
  ED50: 19 mg/kg
Rattus norvegicus [13]
  Activity: Non-toxic
Mus musculus [14]
  Activity: inactive
Rattus norvegicus [15]
  Activity: Non-toxic
Mus musculus [16]
  Activity: inactive
Rattus norvegicus [17]
  Ratio TD50/ED50: 1.3
Mus musculus [18]
  Activity: Active
Mus musculus [19]
  Activity: inactive
Rattus norvegicus [20]
  Activity: Non-toxic
Rattus norvegicus [21]
  Ratio TD50/ED50: 3.6
Rattus norvegicus [22]
  Activity: Toxic
Rattus norvegicus [23]
  Activity: inactive
Rattus norvegicus [24]
  Ratio ED50: 4
Rattus norvegicus [25]
  Activity: Toxic
Rattus norvegicus [26]
  Activity: inactive
[27]
  TD50: 157 mg/kg
Rattus norvegicus [28]
  ED50: 64 mg/kg
Rattus norvegicus [29]
  Activity: Non-toxic
Mus musculus [30]
  Activity: Non-toxic
Rattus norvegicus [31]
  Activity: Active
Mus musculus [32]
  Activity: inactive
Rattus norvegicus [33]
  ED50: 16 mg/kg
Mus musculus [34]
  Activity: inactive
Mus musculus [35]
  ED50: 103 mg/kg
Mus musculus [36]
  Activity: inactive
Mus musculus [37]
  Activity: Non-toxic
[38]
  TD50: 58 mg/kg

— ChEMBL document CHEMBL2086252, “Syntheses and evaluation of anticonvulsant activity of novel branched alkyl carbamates” (J Med Chem, 2012)
